Data: ChEMBL document CHEMBL4715736, “Identification of anticancer agents based on the thieno[2,3-b]pyridine and 1H-pyrazole molecular scaffolds” (2016)

Legend:
Format in all cases: functional
[1] = system: HOP-62; assay: Growth inhibition of human HOP-62 cells assessed as cell growth at 10 uM incubated for 48 hrs by sulforhodamine B assay relative to control; conditions: read-out: Activity
Method in brief: (§1)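 Submitted to the NCI Developmental Therapeutics Program for the NCI60 human tumour cell line panel. First screen at a single 10 µM concentration. Read-out is growth relative to untreated control cells set at 100%.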

[2] = system: HCT-15; assay: Growth inhibition of human HCT-15 cells incubated for 48 hrs by sulforhodamine B assay
Method in brief: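 NCI60 panel at the NCI Developmental Therapeutics Program. Only compounds active in the 10 µM screen went to dose-response testing. GI50, the concentration giving 50% of maximal inhibition of proliferation, and TGI, the concentration giving total growth inhibition, were derived from the dose-response curves.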

[3] = system: 786-0; assay: Growth inhibition of human 786-0 cells assessed as cell growth at 10 uM incubated for 48 hrs by sulforhodamine B assay relative to control; conditions: read-out: Activity
Method in brief: (§2)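 NCI Developmental Therapeutics Program NCI60 panel. Compounds that were active in the 10 µM one-dose screen went on to dose–response testing. Growth at each concentration is expressed relative to untreated control (100%). GI50 (concentration giving 50% of maximal inhibition of proliferation) and TGI (concentration giving total growth inhibition) were derived from the curves.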

[4] = system: HL-60(TB); assay: Growth inhibition of human HL-60(TB) cells assessed as cell growth at 10 uM incubated for 48 hrs by sulforhodamine B assay relative to control; conditions: read-out: Activity
Method in brief: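 Screened by the NCI Developmental Therapeutics Program on its panel of 60 human tumour cell lines. Compounds were first tested at a single 10 µM dose, and compounds active there went to dose-response curves. Growth is expressed relative to untreated control (100%). GI50 (50% of maximal proliferation inhibition) and TGI (total growth inhibition) were derived from the dose-response data.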

[5] = system: SK-MEL-2; assay: Growth inhibition of human SK-MEL-2 cells assessed as cell growth at 1 uM incubated for 48 hrs by sulforhodamine B assay relative to control; conditions: read-out: Activity
[6] = system: DU-145; assay: Growth inhibition of human DU-145 cells assessed as cell growth at 10 uM incubated for 48 hrs by sulforhodamine B assay relative to control; conditions: read-out: Activity; method in brief: as §2
[7] = system: SF-295; assay: Growth inhibition of human SF-295 cells incubated for 48 hrs by sulforhodamine B assay
Method in brief: (§3)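 NCI DTP 60-line human tumour panel. Dose-response curves were run only for ligands active in the initial 10 µM screen. GI50 (concentration giving 50% of maximal inhibition of proliferation) and TGI (concentration giving total growth inhibition) were derived from these curves.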

[8] = system: OVCAR-4; assay: Growth inhibition of human OVCAR-4 cells incubated for 48 hrs by sulforhodamine B assay; conditions: for CC50: read-out: LC50 (the source's name); method in brief: as §3
[9] = system: CAKI-1; assay: Growth inhibition of human CAKI-1 cells assessed as cell growth at 10 uM incubated for 48 hrs by sulforhodamine B assay relative to control; conditions: read-out: Activity; method in brief: as §2
[10] = system: SR; assay: Growth inhibition of human SR cells assessed as cell growth at 10 uM incubated for 48 hrs by sulforhodamine B assay relative to control; conditions: read-out: Activity
Method in brief: (§4)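 Run by the NCI Developmental Therapeutics Program as part of its 60-line human tumour panel. Each compound tested at a single 10 µM dose. Growth expressed as % relative to untreated control cells (100%).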

[11] = system: HCT-116; assay: Growth inhibition of human HCT-116 cells assessed as cell growth at 10 uM incubated for 48 hrs by sulforhodamine B assay relative to control; conditions: read-out: Activity; method in brief: as §1
[12] = system: NCI-H522; assay: Growth inhibition of human NCI-H522 cells assessed as cell growth at 10 uM incubated for 48 hrs by sulforhodamine B assay relative to control; conditions: read-out: Activity; method in brief: as §1
[13] = system: SK-MEL-2; assay: Growth inhibition of human SK-MEL-2 cells assessed as cell growth at 10 uM incubated for 48 hrs by sulforhodamine B assay relative to control; conditions: read-out: Activity; method in brief: as §4
[14] = system: NCI/ADR-RES; assay: Growth inhibition of human NCI/ADR-RES cells assessed as cell growth at 0.1 uM incubated for 48 hrs by sulforhodamine B assay relative to control; conditions: read-out: Activity
[15] = system: M14; assay: Growth inhibition of human M14 cells assessed as cell growth at 10 uM incubated for 48 hrs by sulforhodamine B assay relative to control; conditions: read-out: Activity; method in brief: as §1
[16] = system: SK-OV-3; assay: Growth inhibition of human SK-OV-3 cells assessed as cell growth at 10 uM incubated for 48 hrs by sulforhodamine B assay relative to control; conditions: read-out: Activity; method in brief: as §4
[17] = system: HT-29; assay: Growth inhibition of human HT-29 cells assessed as cell growth at 10 uM incubated for 48 hrs by sulforhodamine B assay relative to control; conditions: read-out: Activity; method in brief: as §1
[18] = system: COLO 205; assay: Growth inhibition of human COLO 205 cells incubated for 48 hrs by sulforhodamine B assay; method in brief: as §2
[19] = system: U-251; assay: Growth inhibition of human U-251 cells assessed as cell growth at 10 uM incubated for 48 hrs by sulforhodamine B assay relative to control; conditions: read-out: Activity; method in brief: as §4
[20] = system: ACHN; assay: Growth inhibition of human ACHN cells assessed as cell growth at 10 uM incubated for 48 hrs by sulforhodamine B assay relative to control; conditions: read-out: Activity
Method in brief: (§5)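 NCI Developmental Therapeutics Program NCI60 human tumour cell line panel, one-dose primary screen with every compound at 10 µM. Growth is expressed as % of untreated control cells (100%).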

[21] = system: A549; assay: Growth inhibition of human A549/ATCC cells assessed as cell growth at 10 uM incubated for 48 hrs by sulforhodamine B assay relative to control; conditions: read-out: Activity; method in brief: as §2
[22] = system: KM12; assay: Growth inhibition of human KM12 cells assessed as cell growth at 10 uM incubated for 48 hrs by sulforhodamine B assay relative to control; conditions: read-out: Activity; method in brief: as §1
[23] = system: HCC 2998; assay: Growth inhibition of human HCC 2998 cells assessed as cell growth at 10 uM incubated for 48 hrs by sulforhodamine B assay relative to control; conditions: read-out: Activity; method in brief: as §2
[24] = system: UO-31; assay: Growth inhibition of human UO-31 cells assessed as cell growth at 100 uM incubated for 48 hrs by sulforhodamine B assay relative to control; conditions: read-out: Activity
[25] = system: BT-549; assay: Growth inhibition of human BT-549 cells assessed as cell growth at 10 uM incubated for 48 hrs by sulforhodamine B assay relative to control; conditions: read-out: Activity; method in brief: as §5
[26] = system: SF-295; assay: Growth inhibition of human SF-295 cells assessed as cell growth at 10 uM incubated for 48 hrs by sulforhodamine B assay relative to control; conditions: read-out: Activity; method in brief: as §4
[27] = system: TK-10; assay: Growth inhibition of human TK-10 cells assessed as cell growth at 10 uM incubated for 48 hrs by sulforhodamine B assay relative to control; conditions: read-out: Activity; method in brief: as §4
[28] = system: SK-MEL-28; assay: Growth inhibition of human SK-MEL-28 cells assessed as cell growth at 10 uM incubated for 48 hrs by sulforhodamine B assay relative to control; conditions: read-out: Activity; method in brief: as §4
[29] = system: MDA-MB-468; assay: Growth inhibition of human MDA-MB-468 cells assessed as cell growth at 10 uM incubated for 48 hrs by sulforhodamine B assay relative to control; conditions: read-out: Activity; method in brief: as §1
[30] = system: NCI-H23; assay: Growth inhibition of human NCI-H23 cells assessed as cell growth at 10 uM incubated for 48 hrs by sulforhodamine B assay relative to control; conditions: read-out: Activity; method in brief: as §1

SMILES | growth at 10 µM [1] | GI50 [2] | LC50 [2] | TGI [2] | growth at 10 µM [3] | growth at 10 µM [4] | growth at 1 µM [5] | growth at 10 µM [6] | GI50 [7] | LC50 (concentration killing 50% of cells) [7] | TGI [7] | GI50 [8] | TGI [8] | CC50 [8] | growth at 10 µM [9] | growth at 10 µM [10] | growth at 10 µM [11] | growth at 10 µM [12] | growth at 10 µM [13] | growth at 0.1 µM [14] | also measured
CCc1ccccc1NC(=O)c1sc2nc3c(cc2c1N)C(=O)CCC3 | 35.5% | 0.349 µM | > 100 µM | > 100 µM | 35.1% | -10.3% | 31% | 2.55% | 0.257 µM | > 100 µM | ≥ 100 µM | 0.0315 µM | > 100 µM | > 100 µM | 29.9% | 9.38% | 24% | -11.6% | 19.9% | 88% | growth at 10 µM [15]: 5%; growth at 10 µM [16]: 30%; growth at 10 µM [17]: 6%; GI50 [18]: 0.252 µM; LC50 (concentration killing 50% of cells) [18]: > 100 µM; TGI [18]: 19.8 µM; growth at 10 µM [19]: 13%; growth at 10 µM [20]: 38%; growth at 10 µM [21]: 21.5%; growth at 10 µM [22]: 21%; growth at 10 µM [23]: 20%; growth at 100 µM [24]: 18%; growth at 10 µM [25]: 48%; growth at 10 µM [26]: -3.21%; growth at 10 µM [27]: 54.7%; growth at 10 µM [28]: 43.7%; growth at 10 µM [29]: 14%
Cc1ccc(NC(=O)c2sc3nc4c(cc3c2N)C(=O)CCC4)cc1C | 23.6% | 0.486 µM | > 100 µM | > 100 µM | 29% | -21% | 22% | 8.18% | 0.328 µM | > 100 µM | > 100 µM | 0.0201 µM | > 100 µM | > 100 µM | 35.7% | 11% | 23% | -9.22% | 31% | 102% | growth at 10 µM [15]: -23%; growth at 10 µM [16]: 4.9%; growth at 10 µM [17]: 1%; GI50 [18]: 0.272 µM; LC50 (concentration killing 50% of cells) [18]: ≥ 100 µM; TGI [18]: 11.4 µM; growth at 10 µM [19]: 10%; growth at 10 µM [20]: 43%; growth at 10 µM [21]: 19.5%; growth at 10 µM [22]: 19.5%; growth at 10 µM [23]: 10%; growth at 100 µM [24]: 16%; growth at 10 µM [25]: 63%; growth at 10 µM [26]: 8.72%; growth at 10 µM [27]: 56%; growth at 10 µM [28]: 37.3%; growth at 10 µM [29]: 4%
CN1CCc2nc3sc(C(N)=O)c(N)c3c(-c3cccs3)c2C1 | 1% | 3.31 µM | > 100 µM | > 100 µM | 19% | -18% | 108% | 10% | 3.61 µM | > 100 µM | > 100 µM | 7.38 µM | > 100 µM | > 100 µM | 11% | -11% | 6% | 9% | -28% | 96% | growth at 10 µM [15]: 11%; growth at 10 µM [16]: 15%; growth at 10 µM [17]: 7%; GI50 [18]: 1.43 µM; LC50 (concentration killing 50% of cells) [18]: 9.35 µM; TGI [18]: 3.66 µM; growth at 10 µM [19]: 10%; growth at 10 µM [21]: 13%; growth at 10 µM [22]: 7%; growth at 10 µM [23]: 14%; growth at 100 µM [24]: 6%; growth at 10 µM [25]: 10%; growth at 10 µM [30]: 3%; growth at 10 µM [26]: 10%; growth at 10 µM [27]: 1%; growth at 10 µM [28]: -2%; growth at 10 µM [29]: -35%
